Here are results for 13 molecules from ChEMBL document CHEMBL3098041, “Synthesis and anticancer evaluation of 3-substituted quinolin-4-ones and 2,3-dihydroquinolin-4-ones” (Bioorg Med Chem, 2014).

Experiment [1] has as its system MCF7. Briefly: Cytotoxicity against human MCF7 cells assessed as cell viability at 25 uM after 72 hrs by Alamar blue assay. The experiment is classed as functional. The note with it: MCF7, 72 h, read-out: Activity. Put shortly:
(§1)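 Cells were grown in DMEM with 10% FBS at 37 °C, 5% CO2, humidified. Log-phase cells were seeded in 96-well plates at a fixed density and allowed to adhere for 24 h. Compound or vehicle-only control was added to duplicate wells at one fixed concentration for 72 h. Alamar Blue fluorescence was read (ex 555, em 585 nm) as % viability (0% = total growth inhibition). Assays were run in triplicate.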

The test system of experiment [2] is HT-29. Briefly: Cytotoxicity against human HT-29 cells assessed as cell viability at 25 uM after 72 hrs by Alamar blue assay. The format is functional. As to conditions: HT-29, 72 h, read-out: Activity. In short, it runs like this:
as §1
For orientation: Alamar Blue is a resazurin reagent that responds to reducing activity.

Experiment [3] has as its system A-431. Briefly: Cytotoxicity against human A431 cells assessed as cell viability at 25 uM after 72 hrs by Alamar blue assay. The experiment is classed as functional. The note with it: A-431, 72 h, read-out: Activity. In short, it runs like this: as §1
Experiment [4] is described as follows: Cytotoxicity against human H460 cells assessed as cell viability at 25 uM after 72 hrs by Alamar blue assay. The format is functional. As to conditions: NCI-H460, 72 h, read-out: Activity. Put shortly: as §1
Experiment [5] has as its system DU-145. Briefly: Cytotoxicity against human DU145 cells assessed as cell viability at 25 uM after 72 hrs by Alamar blue assay. The experiment is classed as functional. The note with it: DU-145, 72 h, read-out: Activity. In short, it runs like this: as §1
Experiment [6] has as its system MRC5. Briefly: Cytotoxicity against human MRC5 cells assessed as cell viability after 72 hrs by Alamar blue assay. The format is cell-based. The note with it: MRC5, 72 h. Put shortly: (§2)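 This was a dose–response Alamar Blue assay run in triplicate. Cells were kept in DMEM with 10% FBS (37 °C, 5% CO2, humidified). Log-phase cells were plated at a fixed density in 96-well plates and left to adhere for 24 h. Compound or vehicle was added to duplicate wells. After 72 h exposure, metabolic activity was measured by fluorescence (ex 555, em 585 nm).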

Experiment [7] has as its system DU-145. Briefly: Cytotoxicity against human DU145 cells assessed as cell viability after 72 hrs by Alamar blue assay. The experiment is classed as functional, cell-based. The note with it: DU-145, 72 h. Put shortly: as §2
The subject of experiment [8] is MCF7. Briefly: Cytotoxicity against human MCF7 cells assessed as cell viability after 72 hrs by Alamar blue assay. The experiment is classed as functional, cell-based. The note with it: MCF7, 72 h. Put shortly: as §2
The nature of experiment [9]: Cytotoxicity against human H460 cells assessed as cell viability after 72 hrs by Alamar blue assay. The format is functional, cell-based. The note with it: NCI-H460, 72 h. Put shortly:
as §2

The test system of experiment [10] is A-431. Briefly: Cytotoxicity against human A431 cells assessed as cell viability after 72 hrs by Alamar blue assay. The format is functional, cell-based. As to conditions: A-431, 72 h. In short, it runs like this:
as §2

Experiment [11] has as its system HT-29. Briefly: Cytotoxicity against human HT-29 cells assessed as cell viability after 72 hrs by Alamar blue assay. The experiment is classed as functional, cell-based. As to conditions: HT-29, 72 h. In short, it runs like this: as §2

Turning to `COc1cc(O)c2c(c1)NCC(c1ccccc1)C2=O` (stereo not given), the viability at 25 µM was found to be 83.2% in experiment [1]; 90.8% in experiment [2]; 90.8% in [3]; 78% in experiment [4]; 81.6% in experiment [5].

As for `COc1cc(OC)c2c(=O)c(-c3ccc(Br)cc3)c[nH]c2c1`, the viability at 25 µM is 35.3% in experiment [1]; 26.2% in [2]; 69.1% in experiment [3]; 33.5% in experiment [4]; 74.8% in experiment [5].

Regarding `COc1cc(OC)c2c(=O)c(-c3ccc(F)cc3)c[nH]c2c1`, the viability at 25 µM in experiment [2] was 114%; in [3], 103%; in experiment [4], 86%; in experiment [5] it was 88.7%.

On to `COc1cc(OC)c2c(=O)c(-c3ccc(C)cc3)c[nH]c2c1`, for which the viability at 25 µM in [2] came to 102%; in experiment [3] it was 89.9%; in [4], 53.8%; in [5], 76.6%.

In the case of `COc1cc(OC)c2c(=O)c(-c3cccc(Br)c3)c[nH]c2c1`, the viability at 25 µM in experiment [2] is 37.8%; in experiment [3], 66.5%; in [4] it was 43.9%; in [5], 71.8%.

`COc1ccc([C@H]2CNc3cc(OC)cc(OC)c3C2=O)cc1`: the viability at 25 µM in experiment [1] is 85.1%; in experiment [2], 106%; in [3], 89.6%; in experiment [4] it was 94.3%; in experiment [5], 91.1%.

With `COc1cc2c(c(OC)c1)C(=O)[C@@H](c1ccccc1)CN2`, the viability at 25 µM was determined as 83.6% in experiment [1]; 98.8% in experiment [2]; 98.3% in experiment [3]; 87.6% in experiment [4]; 95.4% in [5].

On to `O=C1c2c(O)cc(O)cc2NCC1c1ccccc1` (stereo not given), for which the viability at 25 µM in [1] came to 121%; in experiment [2], 98.5%; in [3], 98.5%; in experiment [4] it was 74.5%; in experiment [5], 83.1%.

In the case of `COc1cc(O)c2c(=O)c(-c3ccc(Br)cc3)c[nH]c2c1`, the viability at 25 µM is 52.6% in experiment [1]; 29.2% in experiment [2]; 104% in [3]; 65.5% in experiment [4]; 73.5% in experiment [5].

`COc1cc(O)c2c(=O)c(-c3ccc(F)cc3)c[nH]c2c1`: the viability at 25 µM was 31.2% in experiment [2], 71.4% in experiment [3], 38.9% in [4] and 43.4% in experiment [5].

On to `COc1cc(O)c2c(=O)c(-c3ccc(C)cc3)c[nH]c2c1`, for which the viability at 25 µM was 29.6% in experiment [2], 76.5% in experiment [3], 50.7% in experiment [4] and 85.1% in [5].

A word on the IC50: it is the concentration that gives 50% inhibition. As for `COc1cc(O)c2c(=O)c(-c3cccc(Br)c3)c[nH]c2c1`, the IC50 in experiment [6] came out at 6.7 µM; in experiment [7], 9.5 µM; in experiment [8], 21.9 µM; in experiment [9], 9.2 µM; in experiment [10], 5.5 µM; in experiment [11], 3.6 µM. In addition, the viability at 25 µM stood at 14.1% in experiment [2], 1% in [3], 2% in [4] and 10% in experiment [5].

For the molecule `COc1ccc(C2CNc3cc(OC)cc(O)c3C2=O)cc1` (stereo not given), the viability at 25 µM stood at 85.7% in experiment [1]; 97.3% in experiment [2]; 108% in [3]; 94.1% in [4]; 106% in experiment [5].
